Experimental data gathered from unrelated publications.
Lines come from different studies, so protocols differ.
Target: Phosphatidylinositol 3-kinase catalytic subunit type 3 (PIK3C3, Homo sapiens, UniProt Q8NEB9)
Tested at: 1 µM

O=C(NCC1CCOCC1)c1n[nH]cc1NC(=O)c1c(F)cccc1F — remaining binding (binding; competition with immobilised ligand): 97%
C[C@H]1CCN(c2nccc(-c3cnn4ncccc34)n2)C1 — remaining binding (binding): 86%
O=C(O)c1cc(-c2ccc(C3CCNCC3)cc2)c2ccc(-c3ccc(C(F)(F)F)cc3)cc2c1 — remaining binding (cell-free assay; competition with immobilised ligand): 100%
CN(c1nccc(-c2cnn3ncccc23)n1)C1CC1 — remaining binding (binding): 100%
CO[C@@H](C)c1c(Nc2ccc([C@H](N(C)C(=O)C3CCS(=O)(=O)CC3)C(F)(F)F)cc2)cnc2cc(Cl)nn12 — remaining binding (cell-free assay; competition with immobilised ligand): 100%
N[C@@H]1CCN(c2nccc(-c3cnn4ncccc34)n2)C1 — remaining binding (binding): 83%
CC1=C(C#N)C(c2ccc3c(c2)c(NC(=O)c2ccccc2C)nn3C)C(C#N)=C(C)N1 — remaining binding (cell-free assay; competition with immobilised ligand): 87%
O=C(NCCCN1CCOCC1)c1ccc(Nc2nccc(-c3cc4ccccc4s3)n2)cc1 — remaining binding (binding; competition with immobilised ligand): 0.6%
C=CC(=O)N1CCC(C(=O)NCC(=O)N2CCN(c3nc(-c4cnc(N)nc4C(F)F)nc(N4CCOCC4)n3)CC2)CC1 — remaining binding (binding; competition with immobilised ligand): 4.5%
Cc1cnn2ncc(-c3ccnc(N(C)C)n3)c2c1 — remaining binding (binding): 87%
Nc1ncc2c(n1)-c1c([nH]c3ccc(C#CC4CC4)cc13)CCCC2 — remaining binding (binding; competition with immobilised ligand): 93%
CNC(=O)[C@@H]1CC[C@@H](n2c(-c3ccc4cnccc4c3)nc3ccc(C(=O)NCc4cccc(C(N)=O)c4)cc32)C1 — remaining binding (binding; competition with immobilised ligand): 7.2%
O=C(c1ccc(Nc2nccc(-c3cc4ccccc4s3)n2)cc1)N1CCC(N2CCCC2)CC1 — remaining binding (binding; competition with immobilised ligand): 4.9%
O=C(O)[C@@H]1[C@@H](Cn2nnc3ccccc3c2=O)CC[C@H]1C(=O)c1ccc(OCCC2CCOCC2)cc1 — remaining binding (cell-free assay; competition with immobilised ligand): 96%
COc1cnc(Nc2cccc(S(N)(=O)=O)c2)nc1N1CCN(c2ccccc2)C(=O)C1 — remaining binding (binding; competition with immobilised ligand): 64%
O=C(c1ccc(Nc2ncc(Cl)c(-c3ccc(Cl)s3)n2)cc1)N1CCC(N2CCCC2)CC1 — remaining binding (binding; competition with immobilised ligand): 54%
Cc1c(NC(=O)c2cc(C(N)=O)nc3cc(F)ccc23)c(C(F)(F)F)nn1Cc1ccc(C(C)(C)C)cc1 — remaining binding (cell-free assay; competition with immobilised ligand): 100%
CN(C)c1nccc(-c2cnn3ncccc23)n1 — remaining binding (binding): 100%
c1ccc(N2CCN(Cc3nc4ccccc4[nH]3)CC2)nc1 — remaining binding (cell-free assay; competition with immobilised ligand): 100%
CC1CCCN1c1nccc(-c2cnn3ncccc23)n1 (centres unmarked) — remaining binding (binding): 100%
